Assay results reported in ChEMBL document CHEMBL3352207, “Kinase domain inhibition of leucine rich repeat kinase 2 (LRRK2) using a [1,2,4]triazolo[4,3-b]pyridazine scaffold” (Bioorg Med Chem Lett, 2014).

Experiments:
[1] = Ratio of AUC (0 to tlast) in brain to plasma of rat at 10 mg/kg; type: ADME, organism-based; set-up: dose 10 mg/kg; conditions: brain and plasma
[2] = AUC (0 to 24 hrs) in mouse at 300 mg/kg/day, po for 14 days; type: ADME, organism-based; set-up: time < 24 hr, dose 300 mg/kg/day, route oral; conditions: plasma
Method in brief: (§1)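 Mice were dosed orally at 0, 30 and 300 mg/kg/day for 14 days, 5 males per dose group, in a PK/PD study.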

[3] = AUC (0 to 24 hrs) in mouse at 30 mg/kg/day, po for 14 days; type: ADME, organism-based; set-up: dose 30 mg/kg/day, time < 24 hr, route oral; conditions: plasma; method in brief: as §1
[4] = Cmax in mouse at 300 mg/kg/day, po for 14 days; type: ADME, organism-based; set-up: dose 300 mg/kg/day, route oral; conditions: in vivo; method in brief: as §1
[5] = Ratio of drug level in kidney to plasma of LRRK2 G2019S transgenic mouse kidney at 30 to 300 mg/kg/day; conditions: kidney and plasma
[6] = Cmax in mouse at 30 mg/kg/day, po for 14 days; type: ADME, organism-based; set-up: dose 30 mg/kg/day, route oral; conditions: in vivo; method in brief: as §1

COc1ccc(OC)c(Sc2ccc3nnc(-c4cnn(C)c4)n3n2)c1
Kp [1]: 0.14
AUC at 24 h [2]: 20900 ng·h/mL
AUC at 24 h [3]: 350 ng·h/mL
Cmax [4]: 12900 ng/mL
Kp [5]: 2
Cmax [6]: 200 ng/mL
